# Test results published in ChEMBL document CHEMBL1121573, “2-(Aminomethyl)phenols, a new class of saluretic agents. 1. Effects of nuclear substitution” (J Med Chem, 1980).
# Several values for one entry are separate records, joined by “and”; a condition that tells them apart may be missing. Equal values may be shown once.
# Tests used:
# Canis familiaris [1] = assay: Compound administered intravenously at a dose of 5 mg/kg was evaluated for salidiuretic activity measured as sodium ion excretion in Dog; Value ranges from 800-899; type: ADME, organism-based, Canis lupus familiaris, Urine; parameters: dose 5 mg/kg, route intravenous; unit not given beside the values; details: in vivo, iv
# Outline: (§1)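 Conditioned female mongrel dogs, postabsorptive, water-loaded (500 mL po) 1 h before sodium pentobarbital anesthesia (30 mg/kg iv). Bladder catheter; creatinine 4 g sc; phosphate–mannitol buffer pH 7.4 infused (3.0 mL/min) throughout. […] Urine Na+ measured; response scored 0–6.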
# [2] = Compound administered orally at a dose of 5 mg/kg was evaluated for salidiuretic activity measured as sodium ion excretion in Rat; type: organism-based; parameters: dose 5 mg/kg; details: Urine
# Outline: (§2)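 Female Charles-River rats (150–170 g), overnight on sugar diet with water ad libitum. Compound dissolved in DMF, diluted with water containing Tween 80 (final 4% DMF), given po in 5.0 mL; concurrent vehicle placebo. Three rats per metabolism cage; 0–5 h urine analysed for Na+, K+, Cl-. Values: mequiv × 100 per cage, geometric means of three cages per dose; scored 0–6 by Na+.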
# Canis familiaris [3] = assay: Oral diuretic activity was evaluated by measuring K+ excretion in dog at 5 mg/kg after ip administration ( 0-6 hr); type: ADME, organism-based, Canis lupus familiaris, Urine; parameters: dose 5 mg/kg, route intraperitoneal; details: in vivo
# Outline: (§3)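 Spontaneous urine was pooled with bladder urine collected by catheterization at 6 h. Volume was measured and Na+, K+ and Cl− were determined by standard methods. Values are geometric means.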
# Canis familiaris [4] = assay: Oral diuretic activity was evaluated by measuring Na+ excretion in dog at 20 mg/kg after […] ( 0-6 hr); type: ADME, organism-based, Canis lupus familiaris, Urine; parameters: dose 20 mg/kg; details: in vivo
# Outline: (§4)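 Dogs; spontaneous urine was pooled with bladder urine drained by catheter at the end of 6 h. Urine volume was measured, and aliquots were assayed for Na+, K+ and Cl− by standard methods. Values are geometric means, expressed as mequiv over 0–6 h.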
# Rattus norvegicus [5] = assay: Oral diuretic activity was evaluated by measuring Cl- excretion in Rat at 9 mg/kg […] ( 0-5 hr); type: ADME, organism-based, Urine; parameters: dose 9 mg/kg; details: in vivo
# Outline: (§5)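 Female Charles-River rats (150–170 g) were kept overnight on a sugar diet with water ad libitum. Test substance was dissolved in DMF and diluted with water containing Tween 80 to a final 4% DMF vehicle, then given po in 5.0 mL. Rats were housed three per metabolism cage, and 0–5 h urine was assayed for Na⁺, K⁺ and Cl⁻ alongside concurrent placebo groups. Values are mequiv × 100 per cage, geometric means of three cages per dose.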
# Rattus norvegicus [6] = assay: Evaluated for salidiuretic activity measured as sodium ion excretion in Rat, administered orally at a dose of 50 mg/kg; type: functional, Urine; parameters: unit not given beside the values; details: route oral; outline: as §2
# Canis familiaris [7] = assay: Oral diuretic activity was evaluated by measuring Na+ excretion in dog at 1 mg/kg after ip administration ( 0-6 hr); type: ADME, organism-based, Canis lupus familiaris, Urine; parameters: dose 1 mg/kg, route intraperitoneal; details: in vivo; outline: as §3
# Canis familiaris [8] = assay: Oral diuretic activity was evaluated by measuring K+ excretion in dog at 10 mg/kg after ip administration ( 0-6 hr); type: ADME, organism-based, Canis lupus familiaris, Urine; parameters: dose 10 mg/kg, route intraperitoneal; details: in vivo; outline: as §3
# Rattus norvegicus [9] = assay: Oral diuretic activity was evaluated by measuring K+ excretion in Rat at 3 mg/kg after […] ( 0-5 hr); type: ADME, organism-based, Urine; parameters: dose 3 mg/kg; outline: as §5
# Rattus norvegicus [10] = assay: Oral diuretic activity was evaluated by measuring Na+ excretion in Rat at 81 mg/kg […] ( 0-5 hr); type: ADME, organism-based, Urine; parameters: dose 81 mg/kg
# Outline: (§6)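 Female Charles-River rats (150–170 g) were kept overnight on a sugar diet with water ad libitum. Compound was dissolved in DMF, then diluted with water containing Tween 80 (3 drops/100 mL) to a final 4% DMF, and given po in 5.0 mL. Rats were housed three per metabolism cage. Urine from 0–5 h was analysed for Na+, K+ and Cl−, with concurrent placebo controls. Values are mequiv × 100 per cage, geometric mean of three cages per dose.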
# Rattus norvegicus [11] = assay: Oral diuretic activity was evaluated by measuring K+ excretion in Rat at 9 mg/kg […] ( 0-5 hr); type: ADME, organism-based, Urine; parameters: dose 9 mg/kg; outline: as §5
# Canis familiaris [12] = assay: Oral diuretic activity was evaluated by measuring K+ excretion in dog at 1 mg/kg after ip administration ( 0-6 hr); type: ADME, organism-based, Canis lupus familiaris, Urine; parameters: dose 1 mg/kg, route intraperitoneal; details: in vivo; outline: as §3
# Canis familiaris [13] = assay: Oral diuretic activity was evaluated by measuring Cl- excretion in dog at 5 mg/kg after […] ( 0-6 hr); type: ADME, organism-based, Canis lupus familiaris, Urine; parameters: dose 5 mg/kg, route intraperitoneal; details: in vivo
# Rattus norvegicus [14] = assay: Oral diuretic activity was evaluated by measuring K+ excretion in Rat at 81 mg/kg […] ( 0-5 hr); type: ADME, organism-based, Urine; parameters: dose 81 mg/kg; outline: as §5
# Canis familiaris [15] = assay: Oral diuretic activity was evaluated by measuring Cl- excretion in dog at 10 mg/kg after […] ( 0-6 hr); type: ADME, organism-based, Canis lupus familiaris, Urine; parameters: dose 10 mg/kg, route intraperitoneal; details: in vivo
# Canis familiaris [16] = assay: Oral diuretic activity was evaluated by measuring Cl- excretion in dog at 1 mg/kg after […] ( 0-6 hr); type: ADME, organism-based, Canis lupus familiaris, Urine; parameters: dose 1 mg/kg, route intraperitoneal; details: in vivo
# Rattus norvegicus [17] = assay: Oral diuretic activity was evaluated by measuring Na+ excretion in Rat at 3 mg/kg […] ( 0-5 hr); type: ADME, organism-based, Urine; parameters: dose 3 mg/kg; details: in vivo, ip; outline: as §6
# Rattus norvegicus [18] = assay: Oral diuretic activity was evaluated by measuring Cl- excretion in Rat at 3 mg/kg after […] ( 0-5 hr); type: ADME, organism-based, Urine; parameters: dose 3 mg/kg, route intraperitoneal; details: in vivo
# Canis familiaris [19] = assay: Oral diuretic activity was evaluated by measuring Na+ excretion in dog at 5 mg/kg after ip administration ( 0-6 hr); type: ADME, organism-based, Canis lupus familiaris, Urine; parameters: dose 5 mg/kg, route intraperitoneal; details: in vivo
# Outline: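 Urine collected over 0–6 h: spontaneous voids were pooled with bladder urine taken by catheterization at 6 h. Urine volume was measured, and aliquots were analysed for Na+, K+ and Cl− by standard methods. Electrolyte excretion is reported as geometric means.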
# [20] = Evaluated for salidiuretic activity measured as sodium ion excretion in Rat, administered orally at a dose of 16.5 mg/kg; type: organism-based; parameters: dose 16.5 mg/kg; details: Urine; outline: as §2
# Rattus norvegicus [21] = assay: Oral diuretic activity was evaluated by measuring Cl- excretion in Rat at 27 mg/kg after […] ( 0-5 hr); type: ADME, organism-based, Urine; parameters: dose 27 mg/kg, route intraperitoneal; details: in vivo
# Rattus norvegicus [22] = assay: Oral diuretic activity was evaluated by measuring Cl- excretion in Rat at 81 mg/kg after […] ( 0-5 hr); type: ADME, organism-based, Urine; parameters: dose 81 mg/kg, route intraperitoneal; details: in vivo
# Rattus norvegicus [23] = assay: Oral diuretic activity was evaluated by measuring Na+ excretion in Rat at 27 mg/kg after […] ( 0-5 hr); type: ADME, organism-based, Urine; parameters: dose 27 mg/kg; outline: as §6
# Rattus norvegicus [24] = assay: Maximum fall in mean arterial blood pressure was measured in SH rats when compound was administered at 20 mg/kg perorally; type: functional; details: route oral
# Canis familiaris [25] = assay: Oral diuretic activity was evaluated by measuring Cl- excretion in dog at 20 mg/kg after […] ( 0-6 hr); type: ADME, organism-based, Canis lupus familiaris, Urine; parameters: dose 20 mg/kg, route intraperitoneal; details: in vivo
# Rattus norvegicus [26] = assay: Oral diuretic activity was evaluated by measuring K+ excretion in Rat at 27 mg/kg after […] ( 0-5 hr); type: ADME, organism-based, Urine; parameters: dose 27 mg/kg; details: in vivo; outline: as §5
# Rattus norvegicus [27] = assay: Oral diuretic activity was evaluated by measuring Na+ excretion in Rat at 9 mg/kg […] ( 0-5 hr); type: ADME, organism-based, Urine; parameters: dose 9 mg/kg; details: in vivo, ip; outline: as §6
# Rattus norvegicus [28] = assay: Compound administered orally at a dose of 81 mg/kg was evaluated for salidiuretic activity measured as sodium ion excretion in Rat; type: ADME, organism-based, Urine; parameters: dose 81 mg/kg, route oral; unit not given beside the values; details: in vivo, po; outline: as §2
# Canis familiaris [29] = assay: Oral diuretic activity was evaluated by measuring Na+ excretion in dog at 10 mg/kg after […] ( 0-6 hr); type: ADME, organism-based, Canis lupus familiaris, Urine; parameters: dose 10 mg/kg; details: in vivo; outline: as §4
# Canis familiaris [30] = assay: Oral diuretic activity was evaluated by measuring K+ excretion in dog at 20 mg/kg after ip administration ( 0-6 hr); type: ADME, organism-based, Canis lupus familiaris, Urine; parameters: dose 20 mg/kg, route intraperitoneal; details: in vivo; outline: as §3
# Rattus norvegicus [31] = assay: Oral diuretic activity was evaluated by measuring K+ excretion in Rat at 81 mg/kg after […] (0-5 hr); type: ADME, organism-based, Urine; parameters: dose 81 mg/kg; outline: as §5
# Rattus norvegicus [32] = organism: Rattus norvegicus; assay: Time taken for the decrease in arterial pressure was measured; type: functional, Artery
# Rattus norvegicus [33] = assay: Oral diuretic activity was evaluated by measuring Na+ excretion in Rat at 81 mg/kg […] (0-5 hr); type: ADME, organism-based, Urine; parameters: dose 81 mg/kg; details: in vivo
# Rattus norvegicus [34] = assay: Oral diuretic activity was evaluated by measuring K+ excretion in Rat at 9 mg/kg […] (0-5 hr); type: ADME, organism-based, Urine; parameters: dose 9 mg/kg; outline: as §5
# Rattus norvegicus [35] = assay: Oral diuretic activity was evaluated by measuring Cl- excretion in Rat at 27 mg/kg […] (0-5 hr); type: ADME, organism-based, Urine; parameters: dose 27 mg/kg; details: in vivo
# Rattus norvegicus [36] = assay: Oral diuretic activity was evaluated by measuring Cl- excretion in Rat at 9 mg/kg […] (0-5 hr); type: ADME, organism-based, Urine; parameters: dose 9 mg/kg; details: in vivo; outline: as §5
# Rattus norvegicus [37] = assay: Oral diuretic activity was evaluated by measuring Cl- excretion in Rat at 81 mg/kg after po administration (0-5 hr); details: in vivo
# Rattus norvegicus [38] = assay: Oral diuretic activity was evaluated by measuring Na+ excretion in Rat at 27 mg/kg […] (0-5 hr); type: ADME, organism-based, Urine; parameters: dose 27 mg/kg; details: in vivo; outline: as §6
# Rattus norvegicus [39] = assay: Oral diuretic activity was evaluated by measuring K+ excretion in Rat at 27 mg/kg […] (0-5 hr); type: ADME, organism-based, Urine; parameters: dose 27 mg/kg; outline: as §5
# Canis familiaris [40] = assay: Compound administered intravenously was evaluated for salidiuretic activity measured as sodium ion excretion in Dog; Value ranges from 800-899; type: ADME, organism-based, Canis lupus familiaris, Urine; details: in vivo, iv; outline: as §1
structure (smiles),measurement,setting,value
Cl.NCc1c(O)c(Cl)cc(Cl)c1Cl,Diuretic activity,Canis familiaris [1],800
same,Diuretic activity,[2],0.5
same,Diuretic activity,Canis familiaris [3],4.5
same,Diuretic activity,Canis familiaris [4],37.25
same,Diuretic activity,Rattus norvegicus [5],1.19
same,Diuretic activity,Rattus norvegicus [6],2.4
same,Diuretic activity,Canis familiaris [7],5.25
same,Diuretic activity,Canis familiaris [8],5
same,Diuretic activity,Rattus norvegicus [9],0.25
same,Diuretic activity,Rattus norvegicus [10],2.77
same,Diuretic activity,Rattus norvegicus [11],0.32
same,Diuretic activity,Canis familiaris [12],2.25
same,Diuretic activity,Canis familiaris [13],19.63
same,Diuretic activity,Rattus norvegicus [14],0.6
same,Diuretic activity,Canis familiaris [15],27.27
same,Diuretic activity,Canis familiaris [16],6.5
same,Diuretic activity,Rattus norvegicus [17],0.41
same,Diuretic activity,Rattus norvegicus [18],0.46
same,Diuretic activity,Canis familiaris [19],14.75
same,Diuretic activity,[20],1.4
same,Diuretic activity,Rattus norvegicus [21],2.36
same,Diuretic activity,Rattus norvegicus [22],3.47
same,Diuretic activity,Rattus norvegicus [23],1.89
same,MAP,Rattus norvegicus [24],18 mmHg
same,Diuretic activity,Canis familiaris [25],50.25
same,Diuretic activity,Rattus norvegicus [26],0.45
same,Diuretic activity,Rattus norvegicus [27],0.94
same,Diuretic activity,Rattus norvegicus [28],2.9
same,Diuretic activity,Canis familiaris [29],20.64
same,Diuretic activity,Canis familiaris [30],8.25
NNc1nncc2ccccc12 [HYDRALAZINE],Diuretic activity,Rattus norvegicus [31],0.11
same,Duration,Rattus norvegicus [32],8 h and 18 h
same,Diuretic activity,Rattus norvegicus [33],0.17
same,Diuretic activity,Rattus norvegicus [34],0.27
same,Diuretic activity,Rattus norvegicus [35],0.02
same,Diuretic activity,Rattus norvegicus [36],0.02
same,Diuretic activity,Rattus norvegicus [37],0.01
same,Diuretic activity,Rattus norvegicus [38],0.04
same,Diuretic activity,Rattus norvegicus [39],0.07
CC(C)(C)c1cc(CN)c(O)c(C(=O)O)c1.Cl,Diuretic activity,Canis familiaris [40],800
